Reference: ChEMBL document CHEMBL4138279, “Probing the Antiallergic and Anti-inflammatory Activity of Biflavonoids and Dihydroflavonols from Dietes bicolor” (J Nat Prod, 2018)
One block for each compound: values may come before it.

Tests used:
RBL-2H3 [1] = assay: Antiallergic activity in anti-DNP IgE-sensitized rat RBL2H3 cells assessed as inhibition of DNP-BSA-induced beta hexosaminidase release pretreated for 10 mins followed by DNP-BSA addition measured after 10 mins by p-NAG substrate based assay; assay type: functional, cell-based
Neutrophil elastase = biological target: T1, Neutrophil elastase (Homo sapiens, UniProt P08246); assay: Inhibition of human neutrophil elastase using N-Methoxysuccinyl-Ala-Ala-Pro-Val-p-nitroanilid as substrate measured after 1 hr
T1 sequence (P08246 whole entry): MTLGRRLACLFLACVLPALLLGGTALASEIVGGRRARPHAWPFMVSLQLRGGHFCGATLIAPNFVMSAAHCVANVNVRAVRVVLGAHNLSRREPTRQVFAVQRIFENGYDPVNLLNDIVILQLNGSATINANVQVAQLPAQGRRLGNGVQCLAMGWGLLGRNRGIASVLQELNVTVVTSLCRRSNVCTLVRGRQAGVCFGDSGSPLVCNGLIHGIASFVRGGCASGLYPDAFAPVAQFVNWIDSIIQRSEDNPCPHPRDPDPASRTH

RBL-2H3 [2] = assay: (§1) Antiallergic activity in anti-DNP IgE-sensitized rat RBL2H3 cells assessed as inhibition of DNP-BSA-induced beta hexosaminidase release at 100 uM pretreated for 20 hrs followed by anti-DNP IgE-sensitization for 2 hrs and subsequent DNP-BSA addition measured after 1 hr by p-NAG substrate based assay relative to control; assay type: functional
Procedure, shortened: (§2)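 RBL-2H3 cells in DMEM with 10% FBS at 37 °C and 5% CO2 were seeded at 3 × 10^4 cells/well overnight, then treated 20 h with compounds (1 to 400 μM). Cells were sensitized with anti-DNP IgE (1 μg/mL, at least 2 h) and challenged with DNP-BSA (100 ng/mL) for 1 h. β-Hexosaminidase was read with p-NAG substrate as % inhibition versus antigen control. Mean ± SD, n = 3.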

RBL-2H3 [3] = assay: as §1, with “400” for “100”; assay type: functional; procedure, shortened: as §2
RBL-2H3 [4] = assay: Antiallergic activity in rat RBL2H3 cells assessed as inhibition of A23187-induced beta hexosaminidase release at 400 uM pretreated for 20 hrs followed by A23187 addition measured after 1 hr by p-NAG substrate based assay relative to control; assay type: functional
Procedure, shortened: (§3)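 Degranulation assay: RBL-2H3 cells were seeded at 2 × 10^4 cells/well overnight and exposed to compounds (1 to 400 μM) for 20 h. They were then activated with calcium ionophore A23187 (1 μM). Released β-hexosaminidase was quantified using p-NAG substrate and expressed as % inhibition relative to A23187 control, mean ± SD (n = 3).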

Neutrophil [5] = assay: Antiinflammatory activity in human neutrophils assessed as inhibition of fMLP/CB-induced elastase release pretreated for 5 mins followed by fMLP/CB stimulation using MeO-Suc-Ala-Ala-Pro-Val-p-nitroanilide as substrate; assay type: functional, cell-based
Procedure, shortened: (§4)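 Elastase release from fMLF/cytochalasin B-activated human neutrophils, isolated from venous blood of healthy volunteers aged 20−30, measured with N-methoxysuccinyl-Ala-Ala-Pro-Val-p-nitroanilide as substrate. Pure compounds were tested at 0.3 to 10 μM. Results are IC50 or % inhibition at 10 μM relative to fMLF/CB control, mean ± SEM (n = 3−4).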

Neutrophil [6] = assay: (§5) Anti-inflammatory activity in human neutrophils assessed as inhibition of fMLP/CB-induced superoxide anion generation at 10 uM pretreated for 5 mins followed by cytochalasin B addition for 3 mins and subsequent fMLP stimulation for 10 mins by superoxide dismutase inhibitable reduction of ferricytochrome c based spectrophotometric assay relative to control; assay type: functional
Procedure, shortened: (§6)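 Human neutrophils isolated from venous blood of healthy adult volunteers (20−30 years), stimulated with fMLF/cytochalasin B. Superoxide anion was measured as ferricytochrome c reduction. Pure compounds were tested at 0.3 to 10 μM. IC50 was taken as the concentration giving 50% inhibition, and single-point values as % inhibition at 10 μM versus fMLF/CB control. Mean ± SEM, n = 3−4.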

RBL-2H3 [7] = assay: Antiallergic activity in rat RBL2H3 cells assessed as inhibition of A23187-induced beta hexosaminidase release at 10 uM pretreated for 20 hrs followed by A23187 addition measured after 1 hr by p-NAG substrate based assay relative to control; assay type: functional; procedure, shortened: as §3
RBL-2H3 [8] = assay: Antiallergic activity in rat RBL2H3 cells assessed as inhibition of A23187-induced beta hexosaminidase release at 200 uM pretreated for 20 hrs followed by A23187 addition measured after 1 hr by p-NAG substrate based assay relative to control; assay type: functional; procedure, shortened: as §3
[9] = Cytotoxicity against rat RBL2H3 cells assessed as cell viability at 400 uM after 24 hrs by MTT assay relative to control; assay type: cell-based; conditions: RBL-2H3 cells, read-out: Activity
Procedure, shortened: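 Viability of RBL-2H3 cells, cultured in DMEM with 10% FBS at 37 °C and 5% CO2, was determined by MTT after exposure to pure compounds at 400 μM. It is expressed as % of untreated control, mean ± SD (n = 3). Viability below 80% was classed as cytotoxic.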

RBL-2H3 [10] = assay: as §1, with “10” for “100”; assay type: functional; procedure, shortened: as §2
RBL-2H3 [11] = assay: as §1, with “200” for “100”; assay type: functional; procedure, shortened: as §2
RBL-2H3 [12] = assay: Antiallergic activity in rat RBL2H3 cells assessed as inhibition of A23187-induced beta hexosaminidase release at 1 uM pretreated for 20 hrs followed by A23187 addition measured after 1 hr by p-NAG substrate based assay relative to control; assay type: functional; procedure, shortened: as §3
Neutrophil [13] = assay: Antiinflammatory activity in human neutrophils assessed as inhibition of fMLP/CB-induced elastase release at 10 uM pretreated for 5 mins followed by fMLP/CB stimulation using MeO-Suc-Ala-Ala-Pro-Val-p-nitroanilide as substrate relative to control; assay type: functional; procedure, shortened: as §4
RBL-2H3 [14] = assay: Antiallergic activity in rat RBL2H3 cells assessed as inhibition of A23187-induced beta hexosaminidase release at 100 uM pretreated for 20 hrs followed by A23187 addition measured after 1 hr by p-NAG substrate based assay relative to control; assay type: functional; procedure, shortened: as §3
RBL-2H3 [15] = assay: as §1, with “1” for “100”; assay type: functional; procedure, shortened: as §2
Neutrophil [16] = assay: as §5, with “generation” for “generation at 10 uM”, “assay” for “assay relative to control”; assay type: functional, cell-based; procedure, shortened: as §6
RBL-2H3 [17] = assay: as §1, with “10 nM” for “100 uM”; assay type: functional
RBL-2H3 [18] = assay: Antiallergic activity in rat RBL2H3 cells assessed as inhibition of A23187-induced beta hexosaminidase release at 10 nM pretreated for 20 hrs followed by A23187 addition measured after 1 hr by p-NAG substrate based assay relative to control; assay type: functional

SMILES: COc1c2c(cc3c1C(=O)[C@H](O)[C@@H](c1ccccc1)O3)OCO2 (relative stereo)
IC50 (RBL-2H3 [1]): > 100000 nM

IC50 (Neutrophil elastase): 1270 nM
IC50 (Neutrophil [5]): 750 nM
IC50 (Neutrophil [16]): 1010 nM
SMILES: O=c1cc(-c2ccc(O)c(-c3c(O)cc(O)c4c(=O)cc(-c5ccc(O)cc5)oc34)c2)oc2cc(O)cc(O)c12 [AMENTOFLAVONE]
inhibition at 100 µM (RBL-2H3 [2]): 2.7%
inhibition at 400 µM (RBL-2H3 [3]): 50%
inhibition at 400 µM (RBL-2H3 [4]): 42.3%
inhibition at 10 µM (Neutrophil [6]): 104%
inhibition at 10 µM (RBL-2H3 [7]): 6.7%
inhibition at 200 µM (RBL-2H3 [8]): 3.3%
viability at 24 h, 400 µM [9]: 97.7%
inhibition at 10 µM (RBL-2H3 [10]): 1.3%
inhibition at 200 µM (RBL-2H3 [11]): 7.7%
inhibition at 1 µM (RBL-2H3 [12]): 2%
inhibition at 10 µM (Neutrophil [13]): 108%
inhibition at 100 µM (RBL-2H3 [14]): 0%
inhibition at 1 µM (RBL-2H3 [15]): 4.7%

SMILES: COc1cc(OC)c2c(c1)O[C@H](c1ccccc1)[C@@H](O)C2=O (relative stereo)
IC50 (RBL-2H3 [1]): > 100000 nM

SMILES: COc1c(O)cc(O)c2c1O[C@H](c1ccccc1)[C@@H](O)C2=O
IC50 (RBL-2H3 [1]): > 100000 nM

IC50 (Neutrophil elastase): 1330 nM
IC50 (Neutrophil [5]): 450 nM
IC50 (Neutrophil [16]): 1010 nM
SMILES: O=c1cc(-c2ccc(O)c(-c3c(O)cc4oc(-c5ccc(O)cc5)cc(=O)c4c3O)c2)oc2cc(O)cc(O)c12 [ROBUSTAFLAVONE]
inhibition at 100 µM (RBL-2H3 [2]): 2.7%
inhibition at 400 µM (RBL-2H3 [3]): 49%
inhibition at 400 µM (RBL-2H3 [4]): 45.3%
inhibition at 10 µM (Neutrophil [6]): 105%
inhibition at 10 µM (RBL-2H3 [7]): 5.3%
inhibition at 200 µM (RBL-2H3 [8]): 2.7%
viability at 24 h, 400 µM [9]: 92.3%
inhibition at 10 µM (RBL-2H3 [10]): 3%
inhibition at 200 µM (RBL-2H3 [11]): 3%
inhibition at 1 µM (RBL-2H3 [12]): 2.3%
inhibition at 10 µM (Neutrophil [13]): 103%
inhibition at 100 µM (RBL-2H3 [14]): 6%
inhibition at 1 µM (RBL-2H3 [15]): 4%

IC50 (Neutrophil [5]): 3440 nM
IC50 (Neutrophil [16]): 1250 nM
SMILES: O=c1cc(N2CCOCC2)oc2c(-c3ccccc3)cccc12 [LY-294002]
inhibition at 10 µM (Neutrophil [6]): 96.5%
inhibition at 10 µM (Neutrophil [13]): 71.5%

IC50 (Neutrophil [5]): > 10000 nM
IC50 (Neutrophil [16]): > 10000 nM
SMILES: COc1cc(O)c2c(=O)c(-c3ccc(O)c(OC)c3)coc2c1
inhibition at 100 µM (RBL-2H3 [2]): 9%
IC50 (RBL-2H3 [1]): > 100000 nM
inhibition at 10 µM (Neutrophil [6]): 48.9%
inhibition at 10 µM (RBL-2H3 [7]): 1.7%
inhibition at 200 µM (RBL-2H3 [8]): 22.7%
viability at 24 h, 400 µM [9]: 69%
inhibition at 10 µM (RBL-2H3 [10]): 1.3%
inhibition at 200 µM (RBL-2H3 [11]): 18%
inhibition at 1 µM (RBL-2H3 [12]): 0.3%
inhibition at 10 µM (Neutrophil [13]): 27.1%
inhibition at 100 µM (RBL-2H3 [14]): 23.7%
inhibition at 1 µM (RBL-2H3 [15]): 2.3%

SMILES: C[C@@H]1C[C@H]2[C@@H]3CCC4=CC(=O)C=C[C@]4(C)[C@@]3(F)[C@@H](O)C[C@]2(C)[C@@]1(O)C(=O)CO [DEXAMETHASONE]
inhibition at 0.01 µM (RBL-2H3 [17]): 79.7%
inhibition at 0.01 µM (RBL-2H3 [18]): 80.7%
